What all share (format): functional, Homo sapiens
Experiment [1] relates to KB. Description: Percentage inhibition of growth against KB-C2 cells in the presence of colchicine(0.1 ug/mL) was determined when administered at 1 ug/mL. Put shortly: (§1)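 Multidrug-resistant KB-C2 cells were selected from KB-3-1 and kept in colchicine-containing RPMI 1640 with glutamine, kanamycin and 10% newborn calf serum. 10,000 cells per well were preincubated 24 h at 37 °C in 5% CO2. Colchicine plus the test sample were added together and incubated 48 h. Growth was read by MTT (3 h), with the formazan extracted in DMSO.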

Experiment [2] relates to KB 3-1. Description: Cytotoxicity against KB-3-1 cells was determined when administered at 3 ug/mL. The gist of the method:
(§2)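 Parental KB-3-1 cells grown in RPMI 1640 with glutamine, kanamycin and 10% newborn calf serum. 10,000 cells per well were preincubated 24 h at 37 °C in 5% CO2. The test sample was then added alone and incubated 48 h. MTT was added for 3 h, and the formazan was extracted with DMSO before the colorimetric read.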

Experiment [3] concerns KB. As to the kind of experiment: Percentage inhibition of growth against KB-C2 cells in the presence of colchicine(0.1 ug/mL) was determined when administered at 3 ug/mL. The gist of the method: as §1
For experiment [4], the system named is KB 3-1. As to the kind of experiment: Cytotoxicity against KB-3-1 cells was determined when administered at 10 ug/mL. The gist of the method:
as §2

Experiment [5] deals with KB 3-1. Description: Cytotoxicity against KB-3-1 cells was determined when administered at 1 ug/mL. The gist of the method:
as §2

Experiment [6] concerns KB. As to the kind of experiment: Percentage inhibition of growth against KB-C2 cells in the presence of colchicine(0.1 ug/mL) was determined when administered at 10 ug/mL. Put shortly: as §1
For experiment [7], the system named is KB. As to the kind of experiment: Percentage inhibition of growth against KB-C2 cells in the presence of colchicine (0.1 ug/mL) was determined when administered at 3 ug/mL. The gist of the method: as §1

For `CC(C)CC(=O)OC[C@H]1O[C@H](O[C@]2(COC(=O)CC(C)C)O[C@H](COC(=O)CC(C)C)[C@@H](OC(=O)CC(C)C)[C@@H]2OC(=O)CC(C)C)[C@H](OC(=O)CC(C)C)[C@@H](O)[C@@H]1O`, the Growth inhibition in the experiment with KB [1] is listed as 23%; with KB 3-1 [2] it was 16%; in the experiment on KB [3], 60%; with KB 3-1 [4] it was 93%; with KB 3-1 [5] it was 18%; with KB [6], 92%.

On to `CC(C)CC(=O)OC[C@H]1O[C@@](COC(=O)CC(C)C)(O[C@H]2O[C@H](CO)[C@@H](OC(=O)CC(C)C)[C@H](O)[C@H]2OC(=O)CC(C)C)[C@@H](OC(=O)CC(C)C)[C@@H]1OC(=O)CC(C)C`, for which the Growth inhibition amounted to 39% in the experiment on KB [1]; 10% in the experiment with KB 3-1 [2]; 79% in the experiment with KB [3]; 40% in the experiment on KB 3-1 [4]; 2% with KB 3-1 [5]; 88% in the experiment on KB [6].

Take `CC(C)CC(=O)OC[C@H]1O[C@@](COC(=O)CC(C)C)(O[C@H]2O[C@H](CO)[C@@H](O)[C@H](O)[C@H]2OC(=O)CC(C)C)[C@@H](OC(=O)CC(C)C)[C@@H]1OC(=O)CC(C)C`: the Growth inhibition in the experiment on KB [1] is listed as 40%; in the experiment on KB 3-1 [2], 21%; in the experiment with KB [3], 76%; with KB 3-1 [4], 92%; with KB 3-1 [5] it was 10%; with KB [6], 93%.

Regarding `CC(C)CC(=O)OC[C@H]1O[C@@](COC(=O)CC(C)C)(O[C@H]2O[C@H](CO)[C@@H](O)[C@H](OC(=O)CC(C)C)[C@H]2OC(=O)CC(C)C)[C@@H](OC(=O)CC(C)C)[C@@H]1OC(=O)CC(C)C`, the Growth inhibition worked out at 18% in the experiment with KB [1]; 16% in the experiment on KB 3-1 [2]; 53% with KB [3]; 66% in the experiment with KB 3-1 [4]; 6% in the experiment with KB 3-1 [5]; 94% in the experiment with KB [6].

`CC(C)CC(=O)OC[C@H]1O[C@@](COC(=O)CC(C)C)(O[C@H]2O[C@H](COC(=O)CC(C)C)[C@@H](OC(=O)CC(C)C)C(OC(=O)CC(C)C)[C@H]2OC(=O)CC(C)C)[C@@H](OC(=O)CC(C)C)[C@@H]1OC(=O)CC(C)C` (stereo partly specified): the Growth inhibition in the experiment on KB [1] is recorded as 4%; in the experiment on KB 3-1 [2], 15%; in the experiment on KB [3], 12%; with KB 3-1 [4], 25%; in the experiment with KB 3-1 [5], 10%; in the experiment with KB [6], 24%.

Take `CC(C)CC(=O)O[C@@H]1[C@@H](OC(=O)CC(C)C)[C@@H](O[C@]2(CO)O[C@H](CO)[C@@H](OC(=O)CC(C)C)[C@@H]2OC(=O)CC(C)C)O[C@H](CO)[C@H]1OC(=O)CC(C)C`: the Growth inhibition in the experiment with KB [1] is given as 65%; in the experiment on KB 3-1 [2] it was 8%; in the experiment on KB [7], 92%; with KB 3-1 [4], 98%; with KB 3-1 [5] it was 9%; in the experiment on KB [6], 97%.

These data come from ChEMBL document CHEMBL1134962, “Facilely accessible multidrug resistance modulator derived from sucrose” (2002).
